Reference: the RNAGym collection of RNA variant scans (doi:10.1126/science.aae0568)
Fewer inactive variants are shown than the library holds.

B1: tRNA (parent)
chain: GUUCCGUUGGCGUAAUGGUAACGCGUCUCCCUCCUAAGGAGAAGACUGCGGGUUCGAGUCCCGUACGGAACG

Variants of: B1
Test: yeast fitness relative to wild type (ratio to wild type); higher = fitter; tRNA-Arg(CCU), competitive growth, 37 C, YPD
How it was run: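 For this measurement, the tRNA-Arg(CCU) gene was varied by chemical synthesis at a 3% per-site mutation rate across 69 sites, and each variant was placed at the native genomic locus in Saccharomyces cerevisiae. The pooled strains went through a 24-hour competition in YPD at 37°C in six parallel replicates, with amplicons from start and end populations read by 100-nucleotide paired-end sequencing. Darwinian fitness relative to wild type followed from the change in each genotype's frequency. Genotypes needed ≥ 100 starting reads, and estimates < 0.5 were set to 0.5.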

Variant | yeast fitness
C11G C46U C49A C55U | 0.661
G18A C31G A40G C49U G52C | 0.618
G23C C61G | 0.587
U16C G41C C46A | 0.721
G18A C34G G48C C49U | 0.698
C55G U59A G63A | 0.673
G12A A20G C22U | ≤ 0.5
A14G G68U A70U | ≤ 0.5
U19C C29U C34A | ≤ 0.5
C5G C22G C55U | ≤ 0.5
C4G U19A G44C | 0.535
C31A A37C G67A | ≤ 0.5
U16A G18C U35A C55G A69G | 0.64
C11U C31U G51C | ≤ 0.5
U3A C11G G17C C24G C46A | ≤ 0.5
A14U A57U | ≤ 0.5
A15G C30A U59C C62U G68U | ≤ 0.5
A21C C22A C34G G44C C62A | 0.606
U2A G9C U16G U32G G52A G63C C66U | ≤ 0.5
C31A G58C | 0.894
C5A U13C C29U C66U | 0.549

Variant | yeast fitness
G23A A65C | 0.816
A15U C29G C31G C60U | 0.675
A45U C46G C60A | 0.557
A43G G44A C46A G67A | 0.59
G12A C29A A45G | ≤ 0.5
U19C C24G | 0.621
G6A U47C | 0.878
G17A U35G A65U | ≤ 0.5
G6A A21C | 0.84
C5U C11G U13G G23C C34U U59C C66U | ≤ 0.5
C27U G58C U64C | 0.73
C4U U26A A37G C66G | ≤ 0.5
U7G C29G C46U | 0.546
C4U U54C C62U | 0.578
U13A C30A A69C | 0.656
C5G A57U | 0.735
U19C C24U G51A | 0.66
C27A C33U A42U | ≤ 0.5
G6C A15U U26A A57C | 0.707
C11U U35A G38A G52A G56C | ≤ 0.5
A15G C30A | 0.807

Variant | yeast fitness
G25C A45C C46A | 0.991
U13A U19G C49U | 0.625
C24G G25A A65G | 0.609
A21G C29U A45U | 0.86
C30G G58A G68A | 0.705
C5U C31G C33G | 0.579
A15G U26C G63A | ≤ 0.5
G58A C62U | 1.07
G6C U54G | 0.587
U3G C5U U26A G68A | ≤ 0.5
C5A C34U C61G | ≤ 0.5
G38A C49U U54C | ≤ 0.5
C29G G44C A45U U47A | ≤ 0.5
U28A C46A C60U C66U | ≤ 0.5
C24A C27G C29G G52C | 0.996
U3C U19A G52A U59C C66A G67A | ≤ 0.5
A43C A57U G63A | 0.556
C5A U8G U19C A37U G51A G52C U59C | ≤ 0.5
G10A C30U C33G | 0.538
C5U | 0.987
C24U C30U G58C A70G | ≤ 0.5

Variant | yeast fitness
U8A G10C G12C C34G C61G | ≤ 0.5
G10C A15C C29G G48A | 0.643
C30A A42C A70C | 0.819
A42U G67C A69C | 0.573
U2C U47G | 0.626
C11G A65U A69U | 0.625
C24U G63U | 0.627
G6C C11U | 0.872
G52A C55A | 0.581
U28C C31G | 0.907
C4U A57C G58A | 0.58
G23C A69C | 0.612
A20G C33A G44A | 0.535
C4U U7A A20G C24A G51A | ≤ 0.5
A15U G38C C46U A69U A70G | ≤ 0.5
U7C C11U C31U C33G C49A G51A | ≤ 0.5
A14G C30G A36C A69U | ≤ 0.5
U16A G68A A70C | 0.606
A21U C24G | ≤ 0.5
G38A A43G A57C | ≤ 0.5
